Results taken from ChEMBL document CHEMBL1130978, “Discovery of FR115092: a novel antinephritic agent” (1998).

These compounds were tested on Mus musculus (assay: Inhibition of proteinuria in the graft-versus-host disease mice following 100 mg/kg p.o. administration.). Settings: route oral.
Format: functional
Outline: (§1)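 Chronic GVHD induced in 6-week-old female ([…] x DBA/2)F1 mice by two injections of DBA/2 spleen cells (5 x 10^7 cells each), given 5 days apart. Oral dosing once daily for 8 weeks, starting 3 days after the second injection. Urinary albumin measured after the last dose by single radial immunodiffusion with rabbit anti-mouse serum albumin antiserum. Ten mice per group. Value reported as % inhibition of proteinuria.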

First: Nc1ccc([S+]([O-])c2cnc(N)s2)cc1 (stereo not given)
Second: Nc1ccc([S+]([O-])c2ccc(N)cc2)cc1
The inhibition in vivo at 100 mg/kg of the first is lower: 79% for the first, 95% for the second.

First: Nc1ccc(NS(=O)(=O)c2ccc(N)cc2)cc1
Second: Nc1ccc(S(=O)(=O)c2ccc(N)cc2)cc1 [DAPSONE]
The inhibition in vivo at 100 mg/kg of the first is lower: 54% for the first, 95% for the second.

`CS(=O)(=O)Nc1ccc(C(=O)c2ccc(N)cc2)cc1` and `NC(=O)Nc1ccc(C(=O)c2ccc(N)cc2)cc1` cannot be ordered by inhibition in vivo at 100 mg/kg: less than 50% for the first, less than 50% for the second.

First: Nc1ccc([S+]([O-])c2ncccn2)cc1 (stereo not given)
Second: Cn1ccnc1[S+]([O-])c1ccc(N)cc1 (stereo not given)
The inhibition in vivo at 100 mg/kg of the first is higher: 99% for the first, less than 50% for the second.

First: Cc1cc(C(=O)c2ccc(N)cc2)cc(C)c1N
Second: Cc1cc(C(=O)c2ccc(N)cc2)ccc1N
The inhibition in vivo at 100 mg/kg of the first is lower: 99% for the first, 100% for the second.

First: Nc1ccc(C(=O)c2cccc(N)c2)cc1
Second: Nc1ccc(C(=O)c2ccc(N)cc2)cc1
The inhibition in vivo at 100 mg/kg of the first is lower: less than 50% for the first, 95% for the second.

Compared with `Nc1ccc(NC(=O)c2ccc(N)cc2)cc1`, `Nc1ccc(Oc2ccc(N)cc2)cc1` is higher in inhibition in vivo at 100 mg/kg: less than 50% for the first, 93% for the second.

Compared with `Nc1ccc(C(=O)c2ccncc2)cc1`, `Nc1ccc(Sc2ccc(N)cc2)cc1` [4,4'-THIODIANILINE] is lower in inhibition in vivo at 100 mg/kg: 89% for the first, 70% for the second.

Going from `Nc1ncc(Sc2ccccn2)s1` to `Nc1ncc(S(=O)(=O)c2ccccn2)s1`, the inhibition in vivo at 100 mg/kg rises from 90% to 92%.

Compound `Nc1ncc([S+]([O-])c2ccccn2)s1` (stereo not given) has an inhibition in vivo at 100 mg/kg of 98%.

The compounds below were run on Mus musculus (assay: Compound was tested for the inhibition of proteinuria in the graft-versus-host disease (GVHD) in mice at 100 mg/kg p.o.; 8/10 mice died). Settings: route oral.
Format: functional

`Nc1ncc([S+]([O-])c2ccncc2)s1` (stereo not given) gave an inhibition in vivo at 100 mg/kg of 100%.

Each compound was assayed on Mus musculus (assay: Antinephritic activity on chronic graft-versus-host disease (GVHD) in mice at 32 mg/kg p.o.). Settings: route oral.
Format: functional
Outline: as §1

`Nc1ncc(S(=O)(=O)c2ccccn2)s1` and `Nc1ccc(S(=O)(=O)c2ccc(N)cc2)cc1` [DAPSONE] cannot be ordered by inhibition in vivo at 32 mg/kg: 29% for the first, less than 50% for the second.

What follows are compounds tested on Mus musculus (assay: Compound was tested for the inhibition of proteinuria in the graft-versus-host disease (GVHD) in mice at 100 mg/kg p.o.; 9/10 mice died). Settings: route oral.
Format: functional

`Nc1ccc([S+]([O-])c2ccncc2)cc1` (stereo not given) showed an inhibition in vivo at 100 mg/kg of less than 50%.

What follows are compounds tested on Mus musculus (assay: Antinephritic activity on chronic graft-versus-host disease (GVHD) in mice at 10 mg/kg p.o.). Settings: route oral.
Format: functional
Outline: as §1

Compared with `Nc1ncc(S(=O)(=O)c2ccccn2)s1`, `Nc1ccc(S(=O)(=O)c2ccc(N)cc2)cc1` [DAPSONE] is lower in inhibition in vivo at 10 mg/kg: 63% for the first, less than 50% for the second.
